In assay [1] the target is T1, SULT1A1 (Homo sapiens, UniProt P50225). Description: Presteady state. The assay is classed as binding. The settings on record: for koff: pH 7.4, 25 °C.
Assay [2] has as its target T1, SULT1A1. The assay is classed as binding. An outline of the steps: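 Purified tag-cleaved human SULT1A1 in 5.0 mM MgCl2, 25 mM potassium phosphate pH 7.4, 0 or 125 μM PAP, 25 ± 2 °C. Ligand titrated from ethanol:water (1:1), final ethanol <0.5%. Intrinsic fluorescence quenching read at λex 290 nm. Triplicate titrations averaged, ΔI/ΔImax vs total ligand least-squares fit with a quadratic single-site-per-monomer model, giving apparent […].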

Assay [3] has as its target T1, SULT1A1. Description: SULT1A1 intrinsic hydrolysis of PAPS. The assay is classed as biochemical. The settings on record: saturating 35S-PAPS (7.0 μM), MgCl2 5.0 mM, KPO4 25 mM, pH 7.4, 25 °C.
The mark [4] stands for this setting: pH 7.4, enzyme species PAPS·E (saturating PAPS).

For orientation: Kd means the free concentration of one partner at which half of the binding sites on the other are occupied at equilibrium, for simple one-to-one binding. What is called koff is the first-order rate constant of dissociation.

Where two headings read alike, the source gives them in different places.

T1 sequence (P50225 whole entry): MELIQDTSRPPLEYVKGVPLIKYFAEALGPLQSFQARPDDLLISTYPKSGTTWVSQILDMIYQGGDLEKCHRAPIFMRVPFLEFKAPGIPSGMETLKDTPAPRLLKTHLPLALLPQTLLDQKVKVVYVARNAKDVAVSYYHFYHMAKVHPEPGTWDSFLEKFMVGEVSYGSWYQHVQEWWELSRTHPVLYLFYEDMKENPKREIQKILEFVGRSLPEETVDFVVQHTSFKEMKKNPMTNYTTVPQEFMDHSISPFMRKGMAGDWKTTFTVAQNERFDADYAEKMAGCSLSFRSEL

With `C[C@]12CC[C@@H]3c4ccc(O)cc4CC[C@H]3[C@@H]1CC[C@@H]2O` [E2, estradiol], the Kd on SULT1A1 [1] was determined as 1300 nM; on SULT1A1 [2] it was 1700 nM. Also, the koff at SULT1A1 [1] (pH 7.4, enzyme species E) was 1.6 s⁻¹; at SULT1A1 [1] (setting [4]) it was 1.9 s⁻¹. In addition, the “effect of PAPS on binding on- and off-rate constants” value on SULT1A1 [1] (saturating PAPS) is listed as “not significantly affected”.
As for `Nc1ncnc2c1ncn2[C@@H]1O[C@H](COP(=O)(O)OS(=O)(=O)O)[C@@H](OP(=O)(O)O)[C@H]1O` [PAPS, 3′-phosphoadenosine 5′-phosphosulfate], the “kcat (app) for SULT1A1 hydrolysis of PAPS” value on SULT1A1 [3] turned out to be 0.000767 s⁻¹.
With `C[C@]12CC[C@@H]3c4ccc(O)cc4C[C@@H](CCCCCCCCC[S+]([O-])CCCC(F)(F)C(F)(F)F)[C@H]3[C@@H]1CC[C@@H]2O` (stereo partly drawn) [fulvestrant, (7R,8R,9S,13S,14S,17S)-13-methyl-7-[9-(4,4,5,5,5-pentafluoropentyl-sulfinyl)nonyl]-6,7,8,9,11,12,14,15,16,17,-decahydrocyclopenta[α]phenanthrene-3,17-diol], the “fold decrease in apparent on-rate constant at saturating PAPS” value at SULT1A1 [1] (E vs PAPS·E) stood at 26 fold. The dissociation constant Kd at SULT1A1 [1] (Kd (koff/kon), enzyme species E, calculated from rate constants) is 270 nM; at SULT1A1 [2] (Kd, enzyme species E (zero PAP, open form), pH 7.4, 25 °C) it was 280 nM; at SULT1A1 [2] (Kd, enzyme species PAP·E (saturating PAP, 125 μM; closed form), pH 7.4, 25 °C), 6900 ± 900 nM. Also, the koff on SULT1A1 [1] (pH 7.4, enzyme species E) was determined as 1.8 s⁻¹; on SULT1A1 [1] (setting [4]) it was 1.7 s⁻¹. The “effect of PAPS on off-rate constant” value on SULT1A1 [1] (saturating PAPS) is recorded as “not affected”.
